Values after ≈ are worked out from the molar mass of the structure shown. Values belong to the compound of their own block, whether it stands above or below them.
Experiments:
Rattus norvegicus [1] = test: Antiinflammatory activity in po dosed ovalbumin-sensitized Brown Norway rat assessed as inhibition of ovalbumin-induced eosinophil influx into BALF administered 2 hrs prior to ovalbumin-challenge measured after 24 hrs; format: functional
Summary of the method: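 Brown Norway rats were actively sensitized and dosed orally at 0.3, 1 or 3 mg/kg, or with vehicle PEG200:saline 1:1, 2 h before inhaled ovalbumin challenge. Saline-challenged rats served as controls. Eosinophils were counted in BAL fluid 24 h after challenge. Mean ± SEM, 5−10 animals per group. ED50 was estimated.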

[2] = Half life in rat at 4.2 umol/kg, po; format: ADME, organism-based; conditions: in vivo
Summary of the method: (§1)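 Rat PK after iv and po dosing, some compounds given as the potassium or sodium salt. Vehicle was PBS or 25/75 PEG200/PBS. Dose matched formulation strength: iv 1.05, 2.1 or 4.2 μmol/kg; po 2.1 or 4.2 μmol/kg. For some compounds iv and po used the same dose (2.1 or 4.2 μmol/kg).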

[3] = Tmax in rat at 4.2 umol/kg, po; format: ADME, organism-based; conditions: in vivo; summary of the method: as §1
[4] = (§2) AUC total in rat at 4.2 umol/kg, po; format: ADME, organism-based, Plasma; conditions: plasma, 4.2 umol/kg; summary of the method: as §1
[5] = Clearance in rat at 4.2 umol/kg, iv; format: ADME, organism-based; conditions: in vivo; summary of the method: as §1
[6] = Volume of distribution at steady state in rat at 4.2 umol/kg, iv; format: ADME, organism-based; conditions: in vivo, read-out: Vdss; summary of the method: as §1
[7] = Cmax in rat at 4.2 umol/kg, po; format: ADME, organism-based; set-up: dose 4.2 umol/kg, route oral; conditions: in vivo; summary of the method: as §1
Phosphodiesterase 4 = Phosphodiesterase 4 (Homo sapiens, UniProt P27815+Q08499+Q07343+Q08493); test: Inhibition of PDE4 in human PBMC assessed as inhibition of LPS-induced TNFalpha production incubated for 10 mins prior to LPS-challenge measured after 20 hrs by sandwich ELISA
Summary of the method: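 Human PBMC were isolated from normal donors by Ficoll−Hypaque and grown at 1 × 10⁶ cells/mL in RPMI1640 with 10% FCS. Compound was preincubated 10 min, then LPS added (10 ng/mL, stock added). Cells were incubated 20 h at 37 °C in 5% CO₂. Supernatant TNF-α was measured by sandwich ELISA at OD405 (sensitivity ~10 pg/mL). IC50 came from inhibition curves.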

[8] = molecular target: 3',5'-cyclic-AMP phosphodiesterase 4A (Homo sapiens, UniProt P27815); test: Inhibition of human PDE4A-mediated [3H]CAMP hydrolysis after 30 to 60 mins by scintillation proximity assay
Chain of 3',5'-cyclic-AMP phosphodiesterase 4A (P27815 whole entry): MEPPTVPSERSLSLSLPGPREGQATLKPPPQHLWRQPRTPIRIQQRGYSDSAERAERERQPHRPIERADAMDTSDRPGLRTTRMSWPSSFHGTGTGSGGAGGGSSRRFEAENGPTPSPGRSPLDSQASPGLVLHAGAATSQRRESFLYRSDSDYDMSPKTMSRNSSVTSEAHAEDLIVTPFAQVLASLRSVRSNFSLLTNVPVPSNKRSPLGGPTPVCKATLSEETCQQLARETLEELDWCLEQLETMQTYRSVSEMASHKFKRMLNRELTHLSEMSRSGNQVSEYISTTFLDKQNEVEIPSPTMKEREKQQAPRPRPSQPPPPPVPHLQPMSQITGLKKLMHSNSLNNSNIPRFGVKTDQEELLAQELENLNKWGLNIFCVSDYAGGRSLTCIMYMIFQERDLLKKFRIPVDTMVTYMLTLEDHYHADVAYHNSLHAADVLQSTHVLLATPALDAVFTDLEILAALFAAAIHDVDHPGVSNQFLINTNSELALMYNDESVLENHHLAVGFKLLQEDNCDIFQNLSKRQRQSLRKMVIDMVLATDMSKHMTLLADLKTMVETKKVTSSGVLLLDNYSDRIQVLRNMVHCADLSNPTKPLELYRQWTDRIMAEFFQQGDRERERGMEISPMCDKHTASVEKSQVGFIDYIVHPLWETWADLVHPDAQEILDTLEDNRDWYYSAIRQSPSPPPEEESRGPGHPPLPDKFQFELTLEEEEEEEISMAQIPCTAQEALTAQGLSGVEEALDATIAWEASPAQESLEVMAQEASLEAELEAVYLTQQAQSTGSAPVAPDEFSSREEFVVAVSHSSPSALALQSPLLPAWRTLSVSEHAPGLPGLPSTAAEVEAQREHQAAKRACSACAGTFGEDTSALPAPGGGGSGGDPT
Summary of the method: (§3)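 Enzyme was diluted in 10 mM Tris-HCl pH 7.5 with 1 mM EDTA to give 10–30% substrate hydrolysis. Substrate was [3H]-cAMP (0.1 μCi) with 1 μM cAMP. Inhibitors were tested at 10 concentrations with 1% DMSO, 30−60 min at room temperature, stopped with PDE SPA beads and counted. IC50 came from curves. Mean of ≥2 experiments in duplicate, SEM where n ≥ 3.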

[9] = Thermodynamic aqueous solubility of the compound at pH 6.8; format: physicochemical; conditions: buffer; for solubility thermodynamic: read-out: Therm_solubility
[10] = molecular target: 3',5'-cyclic-AMP phosphodiesterase 4D (Homo sapiens, UniProt Q08499); test: Inhibition of human PDE4D-mediated [3H]CAMP hydrolysis after 30 to 60 mins by scintillation proximity assay; summary of the method: as §3
Chain of 3',5'-cyclic-AMP phosphodiesterase 4D (Q08499 whole entry): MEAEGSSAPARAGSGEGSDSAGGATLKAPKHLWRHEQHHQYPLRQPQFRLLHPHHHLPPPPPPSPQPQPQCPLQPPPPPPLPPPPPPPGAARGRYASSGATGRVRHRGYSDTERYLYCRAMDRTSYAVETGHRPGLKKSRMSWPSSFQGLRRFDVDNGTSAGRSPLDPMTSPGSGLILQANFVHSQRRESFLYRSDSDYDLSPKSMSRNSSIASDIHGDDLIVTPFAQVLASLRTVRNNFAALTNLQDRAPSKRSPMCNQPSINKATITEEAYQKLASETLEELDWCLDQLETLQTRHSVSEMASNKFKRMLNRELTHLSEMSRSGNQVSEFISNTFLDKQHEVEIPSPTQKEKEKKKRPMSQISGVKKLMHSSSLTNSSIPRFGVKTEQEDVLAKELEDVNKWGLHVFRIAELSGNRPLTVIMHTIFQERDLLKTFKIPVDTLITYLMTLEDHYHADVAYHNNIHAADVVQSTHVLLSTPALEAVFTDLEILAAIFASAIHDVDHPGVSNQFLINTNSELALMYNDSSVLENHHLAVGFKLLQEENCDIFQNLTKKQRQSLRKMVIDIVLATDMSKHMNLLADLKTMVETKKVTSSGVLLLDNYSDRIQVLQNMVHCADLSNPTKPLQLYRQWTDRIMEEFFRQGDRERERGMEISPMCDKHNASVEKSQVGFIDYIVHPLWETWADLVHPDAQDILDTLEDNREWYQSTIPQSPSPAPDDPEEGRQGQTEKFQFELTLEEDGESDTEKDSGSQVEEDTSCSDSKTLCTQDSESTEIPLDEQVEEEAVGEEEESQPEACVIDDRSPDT

[11] = molecular target: 3',5'-cyclic-AMP phosphodiesterase 4B (Homo sapiens, UniProt Q07343); test: Inhibition of human PDE4B-mediated [3H]CAMP hydrolysis after 30 to 60 mins by scintillation proximity assay; summary of the method: as §3
Chain of 3',5'-cyclic-AMP phosphodiesterase 4B (Q07343 whole entry): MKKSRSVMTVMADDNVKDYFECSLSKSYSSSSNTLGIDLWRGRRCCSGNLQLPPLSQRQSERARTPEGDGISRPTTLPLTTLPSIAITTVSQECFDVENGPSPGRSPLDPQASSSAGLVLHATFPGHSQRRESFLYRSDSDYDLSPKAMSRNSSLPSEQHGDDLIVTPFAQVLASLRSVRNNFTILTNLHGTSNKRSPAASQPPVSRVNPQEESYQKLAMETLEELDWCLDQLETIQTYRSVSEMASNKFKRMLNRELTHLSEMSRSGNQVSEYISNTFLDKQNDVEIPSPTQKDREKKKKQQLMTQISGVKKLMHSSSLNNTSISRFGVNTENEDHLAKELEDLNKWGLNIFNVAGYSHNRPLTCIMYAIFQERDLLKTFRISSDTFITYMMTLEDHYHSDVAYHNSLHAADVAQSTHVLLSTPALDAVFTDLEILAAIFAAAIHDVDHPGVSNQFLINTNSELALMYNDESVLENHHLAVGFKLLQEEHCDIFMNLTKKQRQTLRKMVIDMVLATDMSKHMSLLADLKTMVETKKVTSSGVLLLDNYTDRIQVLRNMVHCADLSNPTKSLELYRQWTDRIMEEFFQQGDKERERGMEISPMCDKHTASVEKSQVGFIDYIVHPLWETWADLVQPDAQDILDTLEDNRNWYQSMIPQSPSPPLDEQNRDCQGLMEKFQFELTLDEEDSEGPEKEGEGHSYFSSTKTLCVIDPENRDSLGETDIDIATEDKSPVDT

[12] = Cmax in rat at 2.1 umol/kg, po; format: ADME, organism-based; set-up: dose 2.1 umol/kg, route oral; conditions: in vivo; summary of the method: as §1
[13] = Clearance in rat at 1.05 umol/kg, iv; format: ADME, organism-based; conditions: in vivo; summary of the method: as §1
[14] = Volume of distribution at steady state in rat at 1.05 umol/kg, iv; format: ADME, organism-based; conditions: in vivo, read-out: Vdss; summary of the method: as §1
[15] = Half life in rat at 2.1 umol/kg, po; format: ADME, organism-based; conditions: in vivo; summary of the method: as §1
[16] = Oral bioavailability in rat at 2.1 umol/kg; format: ADME, organism-based; conditions: in vivo, 2.1 umol/kg; summary of the method: as §1
[17] = Tmax in rat at 2.1 umol/kg, po; format: ADME, organism-based; conditions: in vivo; summary of the method: as §1
[18] = AUC total in rat at 2.1 umol/kg, po; format: ADME, organism-based, Plasma; conditions: plasma, 2.1 umol/kg; summary of the method: as §1
[19] = Volume of distribution at steady state in rat at 2.1 umol/kg, iv; format: ADME, organism-based; conditions: in vivo, read-out: Vdss; summary of the method: as §1
Rattus norvegicus [20] = test: as §2; format: ADME, organism-based, Plasma; conditions: in vivo; summary of the method: as §1
Rattus norvegicus [21] = test: Oral bioavailability in rat at 4.2 umol/kg; format: ADME, organism-based; conditions: in vivo; summary of the method: as §1
Mustela putorius furo = test: Toxicity in ferret assessed as emesis at 0.075 to 4.8 mg/kg, po after 4 hrs; format: organism-based; set-up: dose 0.075-4.8 mg/kg, route oral; conditions: in vivo
Mus musculus = test: Antiinflammatory activity in po dosed BALB/c mouse assessed as inhibition of LPS-induced neutrophil influx into BALF administered 1 hr prior to LPS-challenge measured after 3 hrs; format: functional
Summary of the method: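 Mice were given vehicle (PEG200:saline 1:1) or compound orally at 1−30 mg/kg, 1 h before LPS challenge. The control group got vehicle with PBS challenge. Animals were killed 3 h after challenge. Pooled from two experiments, 6−15 mice per group. Mann−Whitney test versus vehicle/LPS animals.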

Rattus norvegicus [22] = test: Half life in po dosed rat; format: ADME, organism-based; conditions: in vivo; summary of the method: as §1
[23] = Volume of distribution at steady state in iv dosed rat; format: ADME, organism-based; conditions: in vivo, read-out: Vdss; summary of the method: as §1
[24] = Cmax in po dosed rat; format: ADME, organism-based; set-up: route oral; conditions: in vivo; summary of the method: as §1
[25] = AUC total in po dosed rat; format: ADME, organism-based; conditions: plasma; summary of the method: as §1
[26] = Tmax in po dosed rat; format: ADME, organism-based; conditions: in vivo; summary of the method: as §1
[27] = Clearance in iv dosed rat; format: ADME, organism-based; conditions: in vivo; summary of the method: as §1
[28] = Oral bioavailability in rat; format: ADME, organism-based; conditions: in vivo; summary of the method: as §1
[29] = Thermodynamic solubility of the compound at pH 1; format: physicochemical; conditions: buffer
[30] = AUC total in ferret at 3.42 umol/kg, ig; format: ADME, organism-based, Mustela putorius furo; conditions: plasma, po
Summary of the method: (§4)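 Ferret PK after intragastric dosing as a solution in PEG200/saline (50/50, v/v) at 3.42 μmol/kg, with one compound at 2.98 μmol/kg. Plasma levels were measured. Detection limits were 0.5 μM for roflumilast and <0.02 μM for its N-oxide metabolite.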

[31] = Cmax in ferret at 3.42 umol/kg, ig; format: ADME, organism-based, Mustela putorius furo; set-up: dose 3.42 umol/kg, route intragastric; conditions: in vivo, po; summary of the method: as §4
[32] = Half life in ferret at 3.42 umol/kg, ig; format: ADME, organism-based, Mustela putorius furo; conditions: in vivo, po; summary of the method: as §4
[33] = Tmax in ferret at 3.42 umol/kg, ig; format: ADME, organism-based, Mustela putorius furo; conditions: in vivo, po; summary of the method: as §4

Compound: O=C(O)[C@H]1CC[C@H](c2cc3cccnc3c(-c3cccc(F)c3)n2)CC1
- inhibition (Rattus norvegicus [1]): Dose-dependent effect

Compound: COc1cccc(-c2nc([C@H]3CC[C@H](C(=O)O)CC3)cc3cccnc23)c1
- IC50 (Phosphodiesterase 4): 151 nM
- IC50 [8]: 242 nM
- Therm_solubility [9]: 150 µg/mL
- IC50 [10]: 64 nM
- IC50 [11]: 156 nM

Compound: CSc1cccc(-c2nc([C@H]3CC[C@H](C(=O)O)CC3)cc3cccnc23)c1
- IC50 (Phosphodiesterase 4): 19 nM
- IC50 [8]: 27 nM
- solubility thermodynamic [9]: 1100 µg/mL (≈ 2910 µM)
- IC50 [10]: 6 nM
- IC50 [11]: 17 nM

Compound: O=C(Nc1c(Cl)cncc1Cl)c1ccc(OC(F)F)c(OCC2CC2)c1 [ROFLUMILAST]
- Activity (Mustela putorius furo): Toxic
- ED50 (Rattus norvegicus [1]): 0.74 mg/kg
- ED50 (Mus musculus): 12.4 mg/kg

Compound: O=C(O)c1ccc(-c2cc3cccnc3c(-c3ccc4nonc4c3)n2)cc1
- IC50 (Phosphodiesterase 4): 67.6 nM
- t1/2 (Rattus norvegicus [22]): 12 h
- Vd [23]: 0.37 L/kg
- Cmax [24]: 2.4 µM
- AUC [25]: 8.72 µM·h
- Tmax [26]: 3.5 h
- clearance [27]: 2.34 mL/min/kg
- solubility thermodynamic [9]: 2 µg/mL (≈ 5.43 µM)
- bioavailability [28]: 8%
- Therm_solubility [29]: 0.04 µg/mL

Compound: O=C(O)[C@H]1CC[C@H](c2cc3cccnc3c(-c3cccc(OC(F)(F)F)c3)n2)CC1
- IC50 (Phosphodiesterase 4): 52 nM
- AUC [30]: 49.7 µM·h
- Cmax [31]: 10.5 µM
- Activity (Mustela putorius furo): Non-toxic
- IC50 [8]: 107 nM
- ED50 (Rattus norvegicus [1]): 2 mg/kg
- half-life [32]: 1.87 h
- solubility thermodynamic [9]: 6 µg/mL (≈ 14.4 µM)
- IC50 [10]: 24 nM
- IC50 [11]: 43 nM
- Tmax [33]: 1.75 h

The next lines start with the values.

- half-life [2]: 193 h
- Tmax [3]: 25 h
- AUC [4]: 1880 µM·h
- clearance [5]: 0.22 mL/min/kg
- Vd [6]: 0.25 L/kg
- Cmax [7]: 8.3 µM
Compound: N#Cc1cccc(-c2nc([C@H]3CC[C@H](C(=O)[O-])CC3)cc3cccnc23)c1.[K+]

- Cmax [12]: 4.49 µM
- clearance [13]: 0.98 mL/min/kg
- Vd [14]: 0.25 L/kg
- half-life [15]: 7 h
- bioavailability [16]: 149%
- Tmax [17]: 2.88 h
- AUC [18]: 54.4 µM·h
Compound: O=C([O-])C1CCN(c2cc3cccnc3c(-c3cccc(OC(F)(F)F)c3)n2)CC1.[Na+]

- half-life [2]: 17 h
- Tmax [3]: 2.88 h
- Vd [19]: 0.24 L/kg
- AUC (Rattus norvegicus [20]): 3919 µM·min
- F (Rattus norvegicus [21]): 70%
Compound: O=C([O-])C1CCN(c2cc3cccnc3c(-c3cccc(F)c3)n2)CC1.[Na+]

- Cmax [12]: 3.6 µM
- clearance [13]: 0.65 mL/min/kg
- Vd [14]: 0.36 L/kg
- half-life [15]: 29 h
- bioavailability [16]: 107%
- Tmax [17]: 7.42 h
- AUC [18]: 84 µM·h
Compound: O=C([O-])[C@H]1CC[C@H](c2cc3cccnc3c(-c3cccc(OC(F)(F)F)c3)n2)CC1.[K+]
